# How the values were obtained:
# [1] = target: T1, 5-hydroxytryptamine receptor 1A (Homo sapiens) (UniProt P08908); test: Antagonist activity against CHO cells expressing the human 5-hydroxytryptamine 1A receptor in a forskolin stimulated adenylate cyclase (FSC) assay.; assay type: functional, cell-based
# T1 sequence (whole entry): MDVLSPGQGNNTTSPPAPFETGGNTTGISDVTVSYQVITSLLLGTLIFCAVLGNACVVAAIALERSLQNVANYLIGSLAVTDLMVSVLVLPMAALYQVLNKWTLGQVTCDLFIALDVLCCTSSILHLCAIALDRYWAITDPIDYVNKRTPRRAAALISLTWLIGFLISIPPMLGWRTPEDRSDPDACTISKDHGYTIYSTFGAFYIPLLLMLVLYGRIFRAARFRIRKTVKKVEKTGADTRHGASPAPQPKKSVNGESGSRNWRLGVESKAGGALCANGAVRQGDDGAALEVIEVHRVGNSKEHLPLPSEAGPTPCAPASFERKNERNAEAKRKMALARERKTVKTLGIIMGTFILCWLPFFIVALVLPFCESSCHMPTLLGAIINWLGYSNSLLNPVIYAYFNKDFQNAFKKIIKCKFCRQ
# Rattus norvegicus [2] = test: In vivo antagonist activity was measured as forepaw treading(FT) in a behavioral response test in reserpinized rats upon subcutaneous administration; assay type: functional
# Method in brief: (§1)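 Male Wistar rats given reserpine 18 h before use. Test compound or vehicle given 15 min before 8-OH-DPAT (0.25 mg/kg sc). Starting 3 min after agonist, forepaw treading and flat body posture scored every 3 min for 15 min on a ranked intensity scale. Doses expressed as free base. Mean ± SEM; Mann–Whitney U-test against vehicle control.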
# Rattus norvegicus [3] = test: In vivo antagonist activity was measured as flat body posture (FBP) in a behavioral response test in reserpinized rats at 1 mg/kg(sc) dose.; assay type: functional; method in brief: as §1
# Rattus norvegicus [4] = test: In vivo antagonist activity was measured as flat body posture (FBP) in a behavioral response test in reserpinized rats at 3 mg/kg(sc) dose.; assay type: functional; method in brief: as §1
# Rattus norvegicus [5] = test: In vivo antagonist activity was measured as flat body posture (FBP) in a behavioral response test in reserpinized rats upon subcutaneous administration; assay type: functional; method in brief: as §1
# Rattus norvegicus [6] = test: In vivo antagonist activity was measured as forepaw treading(FT) in a behavioral response test in reserpinized rats at 1 mg/kg(sc) dose.; assay type: functional; method in brief: as §1
# Rattus norvegicus [7] = test: In vivo antagonist activity was measured as forepaw treading(FT) in a behavioral response test in reserpinized rats at 3 mg/kg(sc) dose.; assay type: functional; method in brief: as §1
# [8] = target: Serotonin 1a (5-HT1a) receptor/Adrenergic receptor alpha-1 (Rattus norvegicus) (UniProt P15823+P23944+P43140+P19327); test: Selectivity for 5-HT1A receptor of rat hippocampus and alpha-1 adrenergic receptor of rat cortex.; assay type: tissue-based
# [9] = Binding affinity (Ki) ratio of D2 receptor of rat striatum and 5-HT1A receptor of rat hippocampus.; assay type: tissue-based
# [10] = target: T2, 5-hydroxytryptamine receptor 1A (Rattus norvegicus, UniProt P19327); test: Binding affinity against 5-hydroxytryptamine 1A receptor on rat hippocampus using [3H]8-OH-DPAT as radioligand.; assay type: tissue-based
# T2 sequence (P19327 whole entry): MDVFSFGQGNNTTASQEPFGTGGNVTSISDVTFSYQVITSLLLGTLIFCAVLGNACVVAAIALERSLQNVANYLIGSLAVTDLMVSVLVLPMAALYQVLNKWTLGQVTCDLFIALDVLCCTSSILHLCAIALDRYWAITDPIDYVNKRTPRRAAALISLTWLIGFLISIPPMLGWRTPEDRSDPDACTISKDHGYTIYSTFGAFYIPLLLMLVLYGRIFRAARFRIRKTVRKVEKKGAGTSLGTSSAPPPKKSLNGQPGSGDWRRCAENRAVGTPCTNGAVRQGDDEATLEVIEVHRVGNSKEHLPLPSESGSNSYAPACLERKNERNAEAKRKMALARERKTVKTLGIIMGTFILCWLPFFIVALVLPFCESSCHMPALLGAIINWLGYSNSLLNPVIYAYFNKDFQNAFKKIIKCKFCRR
# [11] = target: T3, Adrenergic receptor alpha-1 (Rattus norvegicus, UniProt P15823+P23944+P43140); test: Binding affinity against alpha-1 adrenergic receptor on rat cortex using [3H]-prazosin as radioligand.; assay type: tissue-based, Brain
# T3 sequence (P15823 whole entry): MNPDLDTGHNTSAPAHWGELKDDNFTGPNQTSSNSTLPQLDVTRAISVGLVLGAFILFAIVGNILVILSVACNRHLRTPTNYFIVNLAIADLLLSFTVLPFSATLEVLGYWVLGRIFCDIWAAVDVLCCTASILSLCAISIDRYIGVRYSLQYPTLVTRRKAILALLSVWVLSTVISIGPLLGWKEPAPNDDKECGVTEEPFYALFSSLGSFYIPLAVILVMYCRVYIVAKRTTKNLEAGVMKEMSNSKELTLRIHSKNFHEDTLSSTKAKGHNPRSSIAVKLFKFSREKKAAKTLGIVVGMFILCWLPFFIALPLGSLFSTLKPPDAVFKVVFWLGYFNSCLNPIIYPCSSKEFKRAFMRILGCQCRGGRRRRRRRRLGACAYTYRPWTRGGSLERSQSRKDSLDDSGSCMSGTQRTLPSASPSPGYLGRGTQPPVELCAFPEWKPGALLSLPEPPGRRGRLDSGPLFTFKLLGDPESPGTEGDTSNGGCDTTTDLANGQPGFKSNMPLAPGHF
# T3 sequence (P23944 whole entry): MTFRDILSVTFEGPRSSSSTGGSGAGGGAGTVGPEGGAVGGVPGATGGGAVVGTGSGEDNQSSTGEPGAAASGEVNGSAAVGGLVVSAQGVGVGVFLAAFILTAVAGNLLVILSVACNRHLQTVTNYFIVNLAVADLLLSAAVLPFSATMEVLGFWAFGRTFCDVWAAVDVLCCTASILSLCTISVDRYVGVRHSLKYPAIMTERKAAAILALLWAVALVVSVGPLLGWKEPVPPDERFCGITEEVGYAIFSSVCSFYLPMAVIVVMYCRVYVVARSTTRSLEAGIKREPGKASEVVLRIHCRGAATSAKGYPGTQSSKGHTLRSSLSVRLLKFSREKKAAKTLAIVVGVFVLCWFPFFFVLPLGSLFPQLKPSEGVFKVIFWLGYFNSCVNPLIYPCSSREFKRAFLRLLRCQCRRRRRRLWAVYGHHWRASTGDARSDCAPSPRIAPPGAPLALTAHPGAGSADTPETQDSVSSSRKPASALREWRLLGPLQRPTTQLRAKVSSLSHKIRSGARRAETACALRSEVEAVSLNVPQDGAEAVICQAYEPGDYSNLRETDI
# T3 sequence (P43140 whole entry): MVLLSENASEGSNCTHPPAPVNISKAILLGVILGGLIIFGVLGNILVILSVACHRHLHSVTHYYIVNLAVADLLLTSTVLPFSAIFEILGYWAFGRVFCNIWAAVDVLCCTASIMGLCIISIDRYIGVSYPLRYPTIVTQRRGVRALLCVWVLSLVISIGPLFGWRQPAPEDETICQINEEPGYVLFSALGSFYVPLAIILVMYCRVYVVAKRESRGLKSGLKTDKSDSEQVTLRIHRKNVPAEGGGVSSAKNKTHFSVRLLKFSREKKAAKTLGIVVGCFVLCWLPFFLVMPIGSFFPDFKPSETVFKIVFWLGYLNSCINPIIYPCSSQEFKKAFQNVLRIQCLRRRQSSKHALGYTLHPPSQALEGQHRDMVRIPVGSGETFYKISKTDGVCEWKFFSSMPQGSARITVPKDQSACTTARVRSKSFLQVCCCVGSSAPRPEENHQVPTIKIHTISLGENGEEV
# D(2) dopamine receptor = D(2) dopamine receptor (Rattus norvegicus, UniProt P61169); test: Binding affinity against dopamine receptor D2 on rat striatum using [3H]spiperone as radioligand.; assay type: tissue-based
# Chain of D(2) dopamine receptor (P61169 whole entry): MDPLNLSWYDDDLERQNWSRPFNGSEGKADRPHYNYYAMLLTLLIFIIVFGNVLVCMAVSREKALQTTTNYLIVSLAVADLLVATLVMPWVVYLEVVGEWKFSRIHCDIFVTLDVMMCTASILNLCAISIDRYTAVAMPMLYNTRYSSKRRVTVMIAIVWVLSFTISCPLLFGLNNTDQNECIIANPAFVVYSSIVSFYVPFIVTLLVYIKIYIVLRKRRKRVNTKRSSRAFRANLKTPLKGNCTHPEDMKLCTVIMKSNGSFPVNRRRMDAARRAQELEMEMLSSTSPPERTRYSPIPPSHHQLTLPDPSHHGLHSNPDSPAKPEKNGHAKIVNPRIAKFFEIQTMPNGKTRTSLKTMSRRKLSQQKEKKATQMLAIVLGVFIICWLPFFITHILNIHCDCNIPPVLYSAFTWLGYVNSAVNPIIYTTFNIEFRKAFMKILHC
# Rattus norvegicus [12] = test: in vivo antagonist activity was measured as forepaw treading(FT) in a behavioral response test in reserpinized rats at 3 mg/kg(sc) dose; assay type: functional
# Method in brief: (§2)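 Male Wistar rats given reserpine 18 h beforehand. Test compound or vehicle given sc; 15 min later 8-OH-DPAT 0.25 mg/kg sc. Forepaw treading and flat body posture scored on a ranked intensity scale every 3 min for 15 min, starting 3 min after 8-OH-DPAT. Doses as free base; mean ± SEM, Mann–Whitney U-test against vehicle controls.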
# Rattus norvegicus [13] = test: in vivo antagonist activity was measured as forepaw treading(FT) in a behavioral response test in reserpinized rats upon subcutaneous administration; assay type: functional; method in brief: as §2
# Rattus norvegicus [14] = test: in vivo antagonist activity was measured as flat body posture (FBP) in a behavioral response test in reserpinized rats at 1 mg/kg(sc) dose; assay type: functional; method in brief: as §2
# Rattus norvegicus [15] = test: in vivo antagonist activity was measured as flat body posture (FBP) in a behavioral response test in reserpinized rats at 3 mg/kg(sc) dose; assay type: functional; method in brief: as §2
# Rattus norvegicus [16] = test: in vivo antagonist activity was measured as flat body posture (FBP) in a behavioral response test in reserpinized rats upon subcutaneous administration; assay type: functional; method in brief: as §2
# Rattus norvegicus [17] = test: in vivo antagonist activity was measured as forepaw treading(FT) in a behavioral response test in reserpinized rats at 1 mg/kg(sc) dose; assay type: functional; method in brief: as §2
SMILES,FSC recovery [1],Selectivity [8],Ratio [9],Ki [10],Ki [11],Ki (D(2) dopamine receptor),Behavior score (Rattus norvegicus [2]),Behavior score (Rattus norvegicus [3]),Behavior score (Rattus norvegicus [4]),Behavior score (Rattus norvegicus [5]),Behavior score (Rattus norvegicus [6]),Behavior score (Rattus norvegicus [7]),Behavior score (Rattus norvegicus [12]),Behavior score (Rattus norvegicus [13]),Behavior score (Rattus norvegicus [14]),Behavior score (Rattus norvegicus [15]),Behavior score (Rattus norvegicus [16]),Behavior score (Rattus norvegicus [17])
COc1ccc(CCCCNCCOc2cc(F)cc3c2OCCC3)cc1,121%,12,1.2,–,–,–,8.8,3.8,3,11.5,1.8,0.5,–,–,–,–,–,–
O=C1CCOc2c(OCCNCCCCc3ccc4c(c3)CCO4)cc(F)cc21,68%,40,12,4.19 nM,169 nM,49.6 nM,10.1,6.8,3.8,12.3,4,1.2,–,–,–,–,–,–
COc1ccc(CCCCNCCOc2cc(F)cc3c2OCCC3=O)cc1,59%,66,20,3.07 nM,203 nM,62.3 nM,10.2,6,2.3,11.3,3.8,1.3,–,–,–,–,–,–
CCCN(CCC)[C@H]1CCc2c(F)ccc(O)c2C1,–,130,–,–,–,–,–,–,–,–,–,–,0.5,9.9,3.5,1.8,12.6,1.3

# The remaining molecules from weak to strong by Ki [10], led by results:
FSC recovery [1],Selectivity [8],Ratio [9],Ki [10],Ki [11],Ki (D(2) dopamine receptor),SMILES,Behavior score (Rattus norvegicus [2]),Behavior score (Rattus norvegicus [3]),Behavior score (Rattus norvegicus [4]),Behavior score (Rattus norvegicus [5]),Behavior score (Rattus norvegicus [6]),Behavior score (Rattus norvegicus [7]),Behavior score (Rattus norvegicus [12]),Behavior score (Rattus norvegicus [13]),Behavior score (Rattus norvegicus [14]),Behavior score (Rattus norvegicus [15]),Behavior score (Rattus norvegicus [16]),Behavior score (Rattus norvegicus [17])
55%,78,16,2.67 nM,209 nM,42.1 nM,O=C1CCOc2c(OCCNCCCCc3ccc4c(c3)OCO4)cc(F)cc21,7.8,5.3,3,9.7,3,1.5,–,–,–,–,–,–
65%,120,9.7,2.6 nM,303 nM,25.1 nM,O=C1CCOc2c(OCCNCCCCc3ccc4c(c3)OCCO4)cc(F)cc21,7.7,–,8.5,11,–,5.8,–,–,–,–,–,–
–,–,–,0.716 nM,10.4 nM,0.724 nM,COc1ccc(CCCCNCCOc2cc(F)cc3c2OCCC3O)cc1 (stereo in doubt; 34),8.6,6.8,4,12.4,3.3,1.8,–,–,–,–,–,–
12%,15,43,0.188 nM,2.73 nM,8.13 nM,COc1ccc(CCNCCOc2cc(F)cc3c2OC(C)CC3)cc1 (centres undefined),–,–,–,–,–,–,–,–,–,–,–,–
109%,52,1.8,0.159 nM,8.31 nM,0.288 nM,COc1ccc(CCCCNCCOc2cc(F)cc3c2OCC=C3)cc1,11.8,3.7,2.8,11.8,1.3,0,–,–,–,–,–,–

# — ChEMBL document CHEMBL1131034, “Synthesis and pharmacological characterization of novel 6-fluorochroman derivatives as potential 5-HT1A receptor antagonists” (J Med Chem, 1998)
